Compounds with a hit are over-represented: about 3.5% of the library has one in this group of screens.
ERAP1 inh – blocks human ERAP1 aminopeptidase activity. Q9NZ08. recombinant ERAP1, Leu-AMC fluorescence, 60 min. inhibition, % at 10.7 µM. 340,000 tested, 0.15% active;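 active = mean replicate inhibition of at least 30%, or all replicates individually reaching that 30% level; inactive = mean below 30% and not every replicate reaching it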;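 note: 0% = neutral control wells and 100% = L-leucinethiol positive control wells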
Target sequence (Q9NZ08 whole entry, looked up): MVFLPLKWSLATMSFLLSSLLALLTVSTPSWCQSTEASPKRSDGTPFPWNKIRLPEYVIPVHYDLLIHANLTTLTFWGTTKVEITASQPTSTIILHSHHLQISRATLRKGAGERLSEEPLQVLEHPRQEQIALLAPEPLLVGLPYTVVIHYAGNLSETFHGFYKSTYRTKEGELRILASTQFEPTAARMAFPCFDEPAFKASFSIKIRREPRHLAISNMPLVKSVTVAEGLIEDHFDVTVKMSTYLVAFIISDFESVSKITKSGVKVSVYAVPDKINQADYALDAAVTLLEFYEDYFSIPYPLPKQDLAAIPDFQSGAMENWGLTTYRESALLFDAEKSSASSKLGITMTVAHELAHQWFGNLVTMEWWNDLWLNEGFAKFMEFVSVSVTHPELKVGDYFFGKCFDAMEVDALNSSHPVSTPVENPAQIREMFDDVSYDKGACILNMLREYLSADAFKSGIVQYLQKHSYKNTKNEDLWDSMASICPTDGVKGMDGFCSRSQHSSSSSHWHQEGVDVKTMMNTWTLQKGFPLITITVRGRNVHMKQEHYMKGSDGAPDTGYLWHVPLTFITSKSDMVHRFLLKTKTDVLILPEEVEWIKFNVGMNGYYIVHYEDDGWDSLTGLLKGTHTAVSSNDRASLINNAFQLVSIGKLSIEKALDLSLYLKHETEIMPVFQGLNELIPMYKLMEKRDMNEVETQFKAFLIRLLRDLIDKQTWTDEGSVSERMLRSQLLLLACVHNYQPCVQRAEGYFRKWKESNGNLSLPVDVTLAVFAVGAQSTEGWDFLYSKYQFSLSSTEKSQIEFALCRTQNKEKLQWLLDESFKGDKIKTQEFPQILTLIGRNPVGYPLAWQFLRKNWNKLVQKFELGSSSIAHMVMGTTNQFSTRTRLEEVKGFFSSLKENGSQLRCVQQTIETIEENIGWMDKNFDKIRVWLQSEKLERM
HIV Env fusion – HIV envelope-mediated fusion inhibition; 360,000 tested, 1.1% active; inhibition, % at 12.3 µM; HeLa-JRFL Env/CEM21 cell fusion, luciferase;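 active = mean replicate inhibition score of at least 50 and every replicate individually at or above 50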;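 note: 0% = plate neutral controls and 100% = maraviroc near 300 nM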
PGC1a acetyl inh – lowers PGC1a acetylation signal in U2OS cells; AlphaScreen anti-acetyl-lysine; with virally co-expressed GCN5 acetyltransferase; inhibition, % at 15.6 µM; 350,000 tested, 0.17% active;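 active = every replicate shows inhibition of at least 40%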;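 note: 0% = neutral control wells and 100% = positive control wells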
rRNA inh HTS – inhibitors of bacterial rRNA selective over humanized ribosomes. E. coli WT GFP vs humanized-ribosome RFP mutants, fluorescence, 24 h; active compounds read low; DMSO median 0, no signal -100. GFP signal change (wild-type ribosome), % (test concentration not listed). 350,000 tested, 1.6% active. AID 720706;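 active = significant combined selectivity score with lowered wild-type GFP, culture density cut under 30%, mutant RFP and density less affected; inactive = any of these conditions unmet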
Cneo AK release – Cryptococcus neoformans lysis via adenylate kinase release; 360,000 tested, 0.2% active; AID 651654; C. neoformans lysis, adenylate kinase release luminescence, 4 h; normalised: neutral wells 0, clomiphene wells 100; lysis activity, % at 15 µM;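 active = mean lysis activity across replicates of at least 80%, whatever share of replicates individually reach that level; inactive = mean lysis activity below 80%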
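Material: C. neoformans cells | Amount: Yeast cell density of 5 × 10^6 cells/mL | Medium: Fresh YPD growth medium | Dosing: Single dose | Times: Static 4 h at 37 °C with compound, 1 h detection | Detection: AK luminescence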
FGF22 binding – FGF22 (human) thermal shift binding | 340,000 tested, 1.5% active | activity (Tm shift, normalised), % at 9.99 µM | recombinant FGF22 thermal shift, SYPRO orange fluorescence; percent of sucrose octasulfate shift, DMSO zero | Q9HCT0;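 active = mean Tm shift, scaled 0 neutral to 100 positive control, at about 1.3% or above, every replicate too, limit read from the data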
Numbers without * were called inactive; ! = not active in a repeat; [ ] = dose if it differs, or a comment.

For Cc1nn(-c2ccccc2)c(Cl)c1/C=N/NC(N)=O the results were ERAP1 inh 0, HIV Env fusion inconclusive, PGC1a acetyl inh 7, rRNA inh HTS -5, Cneo AK release 0 and FGF22 binding 0.
`COc1ccc(-c2csc(Nc3cccc(C)n3)n2)cc1` gave ERAP1 inh -4, HIV Env fusion -232, PGC1a acetyl inh 2, rRNA inh HTS -2, Cneo AK release -4 and FGF22 binding 0.
`CCOc1cccc(C2NC(=S)NC(C)=C2C(=O)Nc2ccccc2)c1` (stereo not given) gave PGC1a acetyl inh -1 and Cneo AK release -6.
For CCC(C)NCCOCCOc1ccc(Cl)c(C)c1C (stereo not given) the results were ERAP1 inh 15, HIV Env fusion 20 and FGF22 binding 0.
COC(=O)CS(=O)(=O)c1nnc([C@H](Cc2ccccc2)NC(=O)OC(C)(C)C)o1 was read as PGC1a acetyl inh -5.
Screening CCCOc1ccc(N2C(=O)CC(SCCc3nc4ccccc4[nH]3)C2=O)cc1 (stereo not given) returned ERAP1 inh 1, HIV Env fusion -2, rRNA inh HTS -31* and FGF22 binding 0.
`COc1ccc(-c2cc(=O)n(-c3nc4ccccc4[nH]3)[nH]2)cc1` gave HIV Env fusion 66*, PGC1a acetyl inh -13 and Cneo AK release -2.
Screening Cc1cc(C)nc(NC(=O)/C=C/c2cccs2)c1 returned ERAP1 inh 4, PGC1a acetyl inh -21, rRNA inh HTS -27*, Cneo AK release -2 and FGF22 binding 0.
COCCN(C(=O)CSc1ncn[nH]1)c1c(N)n(Cc2ccccc2)c(=O)[nH]c1=O was read as ERAP1 inh 57*, HIV Env fusion 2, PGC1a acetyl inh 6, rRNA inh HTS 3, Cneo AK release -2 and FGF22 binding 0.
`COc1ccc(CC(=O)OCC(=O)c2c(N)n(C)c(=O)n(C)c2=O)cc1OC` gave ERAP1 inh 10, HIV Env fusion -6, PGC1a acetyl inh -3, rRNA inh HTS 3, Cneo AK release -2 and FGF22 binding 0.
Screening Cc1cc(Br)ccc1NC(=O)CNC(=O)CSc1ncccn1 returned ERAP1 inh 3, HIV Env fusion 7, PGC1a acetyl inh -1, Cneo AK release 5 and FGF22 binding 0.
Screening COc1ccccc1-c1ccc(SCc2ccccc2F)nn1 returned ERAP1 inh 6, HIV Env fusion -34, PGC1a acetyl inh -9, rRNA inh HTS -36* and FGF22 binding 0.
For COc1cc(C(=O)Oc2ccccc2N)cc(OC)c1OC the results were PGC1a acetyl inh 2 and Cneo AK release 92*.
`CC(C)(CNCc1ccccc1)NS(=O)(=O)c1ccccc1` gave ERAP1 inh -3, PGC1a acetyl inh -6, rRNA inh HTS 2, Cneo AK release 1 and FGF22 binding 0.
For Cc1sc2nc(SCC(=O)N3CCOCC3)[nH]c(=O)c2c1C the results were ERAP1 inh -1, HIV Env fusion -12, PGC1a acetyl inh 7, rRNA inh HTS -6, Cneo AK release 2 and FGF22 binding 0.
For CNC[C@@H]1OCCCC[C@H](C)Oc2ccc(NC(=O)NC(C)C)cc2C(=O)N([C@H](C)CO)C[C@H]1C the results were ERAP1 inh 1, HIV Env fusion 17[16.7 µM], PGC1a acetyl inh -7, rRNA inh HTS 10, Cneo AK release 117* and FGF22 binding 0.
For COc1ccccc1S(=O)(=O)N(C)C[C@H]1Oc2cc(Br)ccc2S(=O)(=O)N([C@H](C)CO)C[C@H]1C the results were ERAP1 inh 1, HIV Env fusion 10, PGC1a acetyl inh -8, rRNA inh HTS -34*!, Cneo AK release 5 and FGF22 binding 0.
CSc1nc(N2CCOCC2)c2c(c1C#N)CC(C)(C)OC2 was read as PGC1a acetyl inh -21.
Screening CN1/C(=C\C(=O)c2cccc(S(=O)(=O)N3CCCCC3)c2)C(C)(C)c2ccccc21 returned ERAP1 inh -3, HIV Env fusion 7, PGC1a acetyl inh inconclusive, rRNA inh HTS -27, Cneo AK release -1 and FGF22 binding 43*.
